Results published in ChEMBL document CHEMBL3785019, “Dihydropyrazole derivatives as telomerase inhibitors: Structure-based design, synthesis, SAR and anticancer evaluation in vitro and in vivo” (Eur J Med Chem, 2016).
Active and inactive are the calls of the source. No cut-off for these calls is given here.

Columns and labels:
[1] = Antitumor activity against mouse EAC cells xenografted in Kunming mouse assessed as prolongation of survival time at 60 mg/kg/day, QD administered via oral gavage for 10 consecutive days days relative to untreated control; assay type: functional; conditions: Ehrlich
In short: (§1)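 EAC cells were grown in RPMI-1640 with 10% heat-inactivated FBS and were kept as ascites by passaging 0.2 mL (2 × 10^6 cells) between mice. Kunming mice weighing 20 ± 2 g were used. Survival was followed by mortality. Mean survival time is the sum of each mouse's survival days divided by the number of mice. %ILS is the […].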

[2] = tested on: CCRF S-180; test: Antitumor activity against mouse S180 cells xenografted in Kunming mouse assessed as tumor weight at 60 mg/kg/day, QD administered via oral gavage for 10 consecutive days (reference value: 1.98 +/- 0.22g); assay type: functional
In short: (§2)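 Kunming mice (20 ± 2 g) inoculated subcutaneously in right front armpit with seven-day-old ascites (0.2 ml, 2 × 10^6 cells). 24 h later randomized, 10 per group; oral gavage 60 mg/kg/day or normal saline (10 mL/kg) once daily for ten days. Sacrificed day 11; tumors and mice weighed. Inhibition rate = (Wcontrol − Wtreated)/Wcontrol × 100%.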

[3] = tested on: Mus musculus; test: Toxicity in Kunming mouse xenografted with mouse EAC cells assessed as body weight at 60 mg/kg/day, QD administered via oral gavage for 10 consecutive days measured on day 11 (reference value: 19.52 +/- 1.17g); assay type: organism-based, Ehrlich; conditions: in vivo
[4] = biological target: Telomerase reverse transcriptase (Homo sapiens, UniProt O14746); test: Inhibition of telomerase in human MGC-803 cells after 24 hrs by TRAP-PCR-ELISA assay; assay type: cell-based
Sequence of Telomerase reverse transcriptase (O14746 whole entry): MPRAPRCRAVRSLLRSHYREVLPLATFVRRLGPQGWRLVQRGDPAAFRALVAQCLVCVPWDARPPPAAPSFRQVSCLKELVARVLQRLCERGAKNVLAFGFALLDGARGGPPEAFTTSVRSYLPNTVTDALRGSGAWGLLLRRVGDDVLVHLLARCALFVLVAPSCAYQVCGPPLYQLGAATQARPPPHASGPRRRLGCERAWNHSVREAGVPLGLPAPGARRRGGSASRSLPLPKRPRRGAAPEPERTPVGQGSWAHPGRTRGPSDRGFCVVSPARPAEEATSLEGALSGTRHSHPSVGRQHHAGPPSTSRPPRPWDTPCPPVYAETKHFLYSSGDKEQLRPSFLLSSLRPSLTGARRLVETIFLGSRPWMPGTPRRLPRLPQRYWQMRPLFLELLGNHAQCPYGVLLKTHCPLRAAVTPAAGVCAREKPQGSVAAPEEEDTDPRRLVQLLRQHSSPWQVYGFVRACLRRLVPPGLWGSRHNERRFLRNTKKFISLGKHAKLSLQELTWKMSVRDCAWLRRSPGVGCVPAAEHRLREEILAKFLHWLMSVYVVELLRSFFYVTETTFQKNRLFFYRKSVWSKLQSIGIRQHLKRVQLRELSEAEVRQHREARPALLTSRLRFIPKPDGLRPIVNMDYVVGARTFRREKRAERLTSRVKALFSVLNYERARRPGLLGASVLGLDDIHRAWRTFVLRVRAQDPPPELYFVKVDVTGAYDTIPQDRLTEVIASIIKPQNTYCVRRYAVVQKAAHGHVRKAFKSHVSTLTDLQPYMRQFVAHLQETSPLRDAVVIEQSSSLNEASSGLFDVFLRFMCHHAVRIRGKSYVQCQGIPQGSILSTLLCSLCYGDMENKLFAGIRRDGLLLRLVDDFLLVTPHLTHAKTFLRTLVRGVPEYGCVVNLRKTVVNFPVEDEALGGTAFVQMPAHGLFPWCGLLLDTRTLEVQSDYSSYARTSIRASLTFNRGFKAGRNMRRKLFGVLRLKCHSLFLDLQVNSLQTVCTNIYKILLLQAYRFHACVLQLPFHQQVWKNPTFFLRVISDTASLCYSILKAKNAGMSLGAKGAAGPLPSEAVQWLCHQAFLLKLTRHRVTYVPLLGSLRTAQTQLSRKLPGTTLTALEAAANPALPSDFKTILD
In short: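 Cells lysed in RIPA on ice for 30 min; extract incubated with TRAP mix at 25 °C for 30 min, then 35 PCR cycles. Products hybridized to DIG probe, captured on streptavidin, detected with peroxidase anti-DIG at 490 nm; mean±SD.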

[5] = tested on: HepG2; test: Antitumor activity against human HepG2 cells xenografted in Kunming mouse assessed as inhibition of tumor growth at 60 mg/kg/day, QD administered via oral gavage for 10 consecutive days; assay type: functional; conditions: read-out: TGI; in short: as §2
[6] = tested on: HepG2; test: Antitumor activity against human HepG2 cells xenografted in Kunming mouse assessed as tumor weight at 60 mg/kg/day, QD administered via oral gavage for 10 consecutive days (reference value: 1.93 +/- 0.20g)
[7] = tested on: Mus musculus; test: Toxicity in human HepG2 cells xenografted Kunming mouse assessed as body weight at 60 mg/kg/day, QD administered via oral gavage for 10 consecutive days measured on day 11 (reference value: 25 +/- 1.65g); assay type: organism-based; conditions: in vivo; in short: as §2
[8] = Cytotoxicity against human MGC803 cells after 48 hrs by MTT assay; assay type: functional, cell-based, MGC-803; conditions: Homo sapiens, MGC-803, 48 h; read-out: IC50
In short: (§3)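 Tumor cells in log phase in RPMI 1640 + 10% FBS, seeded at 3×10^4 cells mL-1 and incubated 24 h (37 °C, 5% CO2). Test samples added at pre-set concentrations (6 wells each), doxorubicin as reference; 48 h exposure. MTT (2.5 mg·mL-1 in PBS) added for 4 h, formazan dissolved in DMSO, A570 read.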

[9] = tested on: Bcap37; test: Cytotoxicity against human Bcap37 cells after 48 hrs by MTT assay; assay type: functional, cell-based; conditions: Homo sapiens, Bcap37, 48 h; read-out: IC50; in short: as §3
[10] = Cytotoxicity against human PC3 cells after 48 hrs by MTT assay; assay type: functional, cell-based, PC-3; conditions: Homo sapiens, PC-3, 48 h; read-out: IC50; in short: as §3
[11] = tested on: CCRF S-180; test: Antitumor activity against mouse S180 cells xenografted in Kunming mouse assessed as inhibition of tumor growth at 60 mg/kg/day, QD administered via oral gavage for 10 consecutive days; assay type: functional; conditions: CCRF S-180, po, read-out: TGI; in short: as §2
[12] = Cytotoxicity against human L02 cells after 48 hrs by MTT assay; assay type: cell-based; conditions: L02, 48 h
In short: (§4)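 Human normal gastric mucosa GES-1 and liver L-02 cells; MTT assay; IC50 expressed in mM as mean of triplicate experiments.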

[13] = tested on: HepG2; test: Cytotoxicity against human HepG2 cells after 48 hrs by MTT assay; assay type: functional, cell-based; conditions: Homo sapiens, HepG2, 48 h; read-out: IC50; in short: as §3
[14] = Antitumor activity against mouse EAC cells xenografted in Kunming mouse assessed as survival time at 60 mg/kg/day, QD administered via oral gavage for 10 consecutive days days (reference value: 16.6 +/- 2.02days); assay type: functional, Ehrlich; in short: as §1
[15] = Cytotoxicity against human GES-1 cells after 48 hrs by MTT assay; assay type: cell-based; conditions: GES1, 48 h; in short: as §4
[16] = tested on: Mus musculus; test: Toxicity in mouse S180 cells xenografted Kunming mouse assessed as body weight at 60 mg/kg/day, QD administered via oral gavage for 10 consecutive days measured on day 11 (reference value: 23.84 +/- 2.11g); assay type: organism-based, CCRF S-180; conditions: in vivo; in short: as §2
[17] = tested on: Rattus norvegicus; test: Antitumor activity against DEN induced Sprague-Dawley rat hepatic tumor assessed as improvement of pathological changes at 50 mg/kg, po qd for 10 consecutive weeks by HE-staining based microscopic analysis; assay type: functional, organism-based
In short: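 Male SD rats (120~160 g) gavaged with DEN 8 mg/kg once daily, 6 days/week; DEN continued to week 16. From week 10, compound given orally at 50 mg·kg-1 once daily for 10 consecutive weeks; n = 12 per group. Similar parts of left liver lobe fixed in 4% polyformaldehyde, paraffin-embedded, sectioned, HE stained; histopathology viewed at ×200.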

| Structure (SMILES) | survival at 60 mg/kg/day [1] [%] | Activity [2] [g] | Activity [3] [g] | IC50 [4] [µM] | inhibition in vivo at 60 mg/kg/day [5] [%] | Activity [6] [g] | Activity [7] [g] | IC50 [8] [µM] | IC50 [9] [µM] | IC50 [10] [µM] | inhibition in vivo at 60 mg/kg/day [11] [%] | IC50 [12] [µM] | IC50 [13] [µM] | Survival [14] [days] | IC50 [15] [µM] | Activity [16] [g] | Activity [17] |
| --- | --- | --- | --- | --- | --- | --- | --- | --- | --- | --- | --- | --- | --- | --- | --- | --- | --- |
| CC1=NN(C(=O)CN2CCCCC2)C(c2ccccc2O)C1 (stereo not drawn) | 41 | 1.1 | 19.3 | 4.63 | 39.4 | 1.17 | 26 | 4.31 | 33.1 | 5.89 | 44.4 | 1800 | 3.02 | 23.41 | 1290 | 24.89 |  |
| CCCCN(CCCC)CC(=O)N1N=C(c2cc3ccccc3oc2=O)CC1c1ccccc1 (stereo not drawn) | 43.9 | 1.01 | 19.6 | 0.98 | 46.1 | 1.04 | 27.11 | 2.96 | 3.37 | 4.87 | 48.9 | 1620 | 2.45 | 23.89 | 1640 | 24.64 | Active |
